Source: PubChem BioAssay
Hits are enriched below; roughly 1.9% of the tested compounds scored in any of these assays.
Runt-SMMHC FRET = blocks binding of human RUNX1 Runt domain to CBFb-SMMHC; Q01196+Q13951; Cerulean-Runt/Venus-CBFb-SMMHC FRET ratio 530/480, 1 h; inhibition, % at 20 µM; 220,000 tested, 0.74% active; AID 1434;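 active means mean inhibition across duplicate retests at 20 µM reaching about 50%, limit read from the data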;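 further: inhibitors lower the FRET ratio by blocking Runt binding to CBFb-SMMHC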
RanGTP-Imp inh = disruptors of Ran-importin-beta complex formation – biochemical, FRET, CFP-Ran, YFP-importin-beta, homogeneous, primary screen; cell-free CFP-Ran/YFP-importin-beta FRET ratio; inhibition, % (concentration not given with the values); 300,000 tested, 1.1% active; AID 2216;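 active means more than half of the replicate wells show a fall in the fluorescence ratio signal beyond about 16%, limit read from the data, passing the limit was not always enough; inconclusive means exactly half of the replicate wells pass the set limit; inactive means fewer than half of replicates pass the limit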
Hck Nef HTS = inhibitors of human Hck kinase activated by Nef; Recombinant Hck-YEEI plus Nef, Z-Lyte FRET kinase assay; AID 463187; 220,000 tested, 0.68% active; inhibition, % at 20 µM;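 active means Hck-Nef kinase inhibition above about 50%, limit read from the data; inactive means inhibition below that limit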
Target sequence (P08631 whole entry, looked up): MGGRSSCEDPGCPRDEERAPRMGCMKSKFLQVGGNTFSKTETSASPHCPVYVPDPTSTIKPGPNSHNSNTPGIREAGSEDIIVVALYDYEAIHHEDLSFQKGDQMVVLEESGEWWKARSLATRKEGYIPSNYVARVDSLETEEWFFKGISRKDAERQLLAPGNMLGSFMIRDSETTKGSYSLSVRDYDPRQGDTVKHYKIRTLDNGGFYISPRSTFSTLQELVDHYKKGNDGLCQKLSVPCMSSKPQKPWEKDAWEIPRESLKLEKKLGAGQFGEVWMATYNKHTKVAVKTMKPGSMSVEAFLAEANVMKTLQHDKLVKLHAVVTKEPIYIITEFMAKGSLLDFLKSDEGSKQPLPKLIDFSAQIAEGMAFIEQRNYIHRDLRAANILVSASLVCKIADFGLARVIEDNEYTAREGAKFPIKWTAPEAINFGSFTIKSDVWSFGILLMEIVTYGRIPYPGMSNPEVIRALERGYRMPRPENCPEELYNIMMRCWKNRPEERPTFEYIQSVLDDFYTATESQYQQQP
Runt-CBFb FRET = Runt domain-CBFb interaction inhibition; Q01196+Q13951; Cerulean-Runt/Venus-CBFb FRET ratio 530/480, 1 h; inhibition, % at 20 µM; 220,000 tested, 0.46% active; AID 1496;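 active means inhibition over about 50% at 20 µM in the single-dose screen, limit read from the data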
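test system = Cerulean-Runt domain fusion protein, energy donor | probe or stimulus = Venus-CBFb binding partner, 100 nM | incubation = two 1 h room-temperature incubations shielded from light | detection = fluorescence energy transfer, 422 nm excitation, 530/480 nm emission | measure = loss of energy transfer signal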
Each line names hits and unclear results; the compound was inactive in the other large screens.

O=C1C=C(Nc2ccc(Cl)cc2)CC(c2ccco2)C1 (stereo unspecified)	RanGTP-Imp inh 29
CCn1nc(NC(=O)c2cccnc2)c2cc3cccc(C)c3nc21	none
CN(C)S(=O)(=O)c1ccc(Cl)c(NC(=O)COc2ccccc2[N+](=O)[O-])c1	none
CC(C)OC(=O)c1c2nc3ccccc3nc2n2c1[nH]c(=O)c1ccccc12	Runt-SMMHC FRET 62
N=c1oc2cc(O)ccc2cc1C(=O)Nc1ccc(Br)cc1	RanGTP-Imp inh 167 (no result: Runt-SMMHC FRET, Hck Nef HTS, Runt-CBFb FRET)
CNC(C)C#Cc1ccc2sc3cccc(OC)c3c(=O)c2c1 (stereo unspecified)	RanGTP-Imp inh 38 (no result: Runt-SMMHC FRET, Hck Nef HTS, Runt-CBFb FRET)
O=S(=O)([N-]c1nc2ccccc2nc1-n1cc[n+](Cc2ccccc2)c1)c1ccccc1	RanGTP-Imp inh inconclusive
COc1cccc2sc3ccc(C#CC4(N)CCCCC4)cc3c(=O)c12	RanGTP-Imp inh 55 (no result: Runt-SMMHC FRET, Hck Nef HTS, Runt-CBFb FRET)
COc1cccc(C(=O)Nc2sc3c(c2C#N)CCN(C(C)=O)C3)c1	Runt-SMMHC FRET 51.1 (no result: RanGTP-Imp inh)
O=C(COc1cc2oc(=O)c3c(c2cc1Cl)CCC3)NCC(O)c1ccccc1 (stereo unspecified)	none (no result: Runt-SMMHC FRET, Hck Nef HTS, Runt-CBFb FRET)
CC1=C([N+](=O)[O-])C(c2ccccc2Cl)NC(=O)N1C (stereo unspecified)	none (no result: Runt-SMMHC FRET, Hck Nef HTS, Runt-CBFb FRET)
N#Cc1c2c(c(NCCCN3CCOCC3)n3c1nc1ccccc13)CCC2	Hck Nef HTS 61
Cc1nn(C)c2ncc(C(N)=O)c(Oc3ccc(Cl)cc3)c12	none
COc1ccc(N=Cc2nc(-c3ccco3)oc2O)cc1	RanGTP-Imp inh 20
Cc1cc(C)c2nc(N3CCCN(C(=O)c4cnccn4)CC3)c(C#N)cc2c1	RanGTP-Imp inh 39
NNC(=O)[C@H](Cc1ccccc1)NC(=O)NCCc1ccccc1	none (no result: Runt-SMMHC FRET, Hck Nef HTS, Runt-CBFb FRET)
CN(c1ccccc1)c1ccc(/C=N/NC(=O)CC#N)cc1	none
N#Cc1c(N)n(CCOC(=O)c2cccc([N+](=O)[O-])c2)c2nc3ccccc3nc12	none
Nc1c(C(O)(C(F)(F)F)C(F)(F)F)cc(C(O)(C(F)(F)F)C(F)(F)F)c2ccccc12	none
C=CCN1C(=O)/C(=C2/Sc3ccccc3N2C)SC1=Nc1ccccc1C	none
COCCn1c(N)c(C#N)c2nc3ccccc3nc21	Runt-SMMHC FRET 57.2, RanGTP-Imp inh 71.5, Runt-CBFb FRET 107.5
Cc1ccc(S(=O)(=O)N2CCN(C(C(=O)Nc3ccc(F)cc3)c3ccccc3)CC2)cc1 (stereo unspecified)	none
CN(C)c1ccc(/C=C(\Cl)c2nc3ccccc3s2)cc1	Runt-SMMHC FRET 81 (no result: RanGTP-Imp inh)
CCc1ccc(/C=C2/Sc3ccccc3N(CC(=O)NCCCOC)C2=O)cc1	none
Cn1cccc1C1NC(=O)c2c(sc3c2CCC(C(C)(C)C)C3)N1 (stereo unspecified)	none
O=C(O)C1Cc2c([nH]c3ccccc23)C(c2ccc3c(c2)OCO3)N1 (stereo unspecified)	none
O=C(NCc1ccco1)c1cccnc1Cl	none
CC(C)c1cc(NCCCN2CCOCC2)n2c(nc3ccccc32)c1C#N	RanGTP-Imp inh inconclusive, Hck Nef HTS 54
COCCNC(=O)C(C#N)c1nc2ccccc2nc1N1CCCCCC1 (stereo unspecified)	Runt-SMMHC FRET 51.3, RanGTP-Imp inh 71.9
CCN1CCN(c2nc3ccccc3nc2C(C#N)C(=O)OC2CCCCC2)CC1 (stereo unspecified)	none (no result: RanGTP-Imp inh)
COc1cc(C=C(c2nc3ccccc3s2)c2nc3ccccc3s2)cc(OC)c1O	RanGTP-Imp inh 36
CC(=O)c1ccc(N/N=C(/C(N)=O)C2=NC(C)(C)Cc3ccccc32)cc1	Hck Nef HTS 72
CCC/C(O)=C1\C(=O)CC(C)(C)CC1=Nc1ccccc1O	none
Nc1c(C(=O)NCc2ccc3c(c2)OCO3)c2nc3ccccc3nc2n1CCCN1CCOCC1	Runt-SMMHC FRET 81.1, RanGTP-Imp inh 61.1
CN(c1cccc(NC(=O)c2ccc(C(C)(C)C)cc2)c1)S(C)(=O)=O	none
Cc1cc(C(=O)CN2C(=O)c3cccc(N)c3C2=O)c(C)n1Cc1cccs1	Runt-SMMHC FRET 61.6, RanGTP-Imp inh 66.4
O=C(/C=C/c1cccc(Cl)c1)NCc1cccs1	none
CC(=O)c1c(NCCc2ccccc2)nc(=S)n(-c2ccccc2)c1C	none
CCSc1ccc(-c2nn(-c3ccccc3)cc2/C=C(/C#N)C(=O)NC)cc1	Runt-SMMHC FRET 60 (no result: RanGTP-Imp inh)
S=c1[nH]nc(-c2ccco2)n1/N=C/c1ccc(Cl)c(Cl)c1	none
CCOc1ccc(NC(=S)N(CCOC)C(C)c2ccco2)cc1 (stereo unspecified)	none
CC(=O)NS(=O)(=O)c1ccc(NS(=O)(=O)c2ccc(F)cc2)cc1	Runt-CBFb FRET 89
COc1ccc(N2CCN(c3nc(=S)n(-c4ccccc4)c(C)c3C(C)=O)CC2)cc1	RanGTP-Imp inh 91.8
COc1ccc(C2=Nc3nc(-c4ccccc4)cn3C(c3ccc(OC)cc3)C2)cc1 (stereo unspecified)	RanGTP-Imp inh 28
Cc1ccc2c(c1)Sc1c(ccc3ccccc13)N2	none
Cc1cccc2cc3c(NC(=O)C(C)C)nn(C)c3nc12	RanGTP-Imp inh 47
Cc1ccc(C)c(C(=O)Cn2c(NCCO)nc3ccccc32)c1	none (no result: Runt-SMMHC FRET, Hck Nef HTS, Runt-CBFb FRET)
COCCCn1c(N)c(-c2nc3ccccc3n2C)c2nc3ccccc3nc21	none
COc1ccc(NC(=O)N2CCN(C(=O)Nc3ccc(OC)cc3)CC2)cc1	none
Cc1nn(C)cc1C(C)NC(=O)c1cc(COc2ccc(F)c(F)c2)on1 (stereo unspecified)	none (no result: Runt-SMMHC FRET, Hck Nef HTS, Runt-CBFb FRET)
CN1CCc2nc(NC(=O)c3cccc(S(=O)(=O)N4CCc5ccccc54)c3)sc2C1	Runt-SMMHC FRET 84.5, RanGTP-Imp inh 48.1
Cc1nc(N)c(C#N)c(-c2ccccc2)c1C	none
O=S(=O)(c1ccc(Oc2ccc(S(=O)(=O)N(CCO)CCO)cc2)cc1)N(CCO)CCO	none
CCn1c(O)c(/C=C2\C=Nc3ccccc32)sc1=O	none
Cc1cc(N2CCN(C3CCCC3)CC2)n2c(nc3ccccc32)c1C#N	Runt-SMMHC FRET 53
Cc1ccc(Cl)cc1-n1c(=O)cc(N2CCN(C(=O)c3ccco3)CC2)[nH]c1=O	RanGTP-Imp inh 32.4
CN1CC=C2C(C#N)=C(N)C(C#N)(C#N)[C@H](c3cccs3)[C@H]2C1	Runt-SMMHC FRET 75, RanGTP-Imp inh 55
CCOCCCn1c(=NC(C)=O)c(C(=O)OCC)cc2c(=O)n3ccccc3nc21	Runt-SMMHC FRET 63, RanGTP-Imp inh 77, Hck Nef HTS 119, Runt-CBFb FRET 52
O=C(CSc1nncn1-c1ccccc1)c1c[nH]c2ccccc12	none
Cc1ccc2c(c1)c1ccc3c(c1n2C)C(=O)C=CC3=O	Runt-CBFb FRET 55 (no result: RanGTP-Imp inh)
N#C/C(=C/c1ccc(F)cc1)c1nnc(NC(=O)c2ccccc2)s1	Runt-SMMHC FRET 81.1
COc1ccc(CNC(=O)CN(C(=O)CCC(=O)Nc2nccs2)c2cccc(C)c2)cc1	none (no result: Runt-SMMHC FRET, Hck Nef HTS, Runt-CBFb FRET)
Cc1cccc(C(=O)Nc2ccnc(-c3ccncc3)n2)c1	none
COc1ccc(CC(=O)Nc2nn(C)c3nc4c(C)cccc4cc23)cc1	Runt-SMMHC FRET 72
